Test [1] deals with Melanocyte-stimulating hormone receptor (Mus musculus, UniProt Q01727). Briefly: Agonist activity at mouse MC1R expressed in HEK293 cells by beta-galactosidase assay. In kind it is functional, cell-based.
In test [2] the target is Melanocortin receptor 3 (Mus musculus) (UniProt P33033). Briefly: Agonist activity at mouse MC3R expressed in HEK293 cells by beta-galactosidase assay at 100 uM relative to forskolin. Format: functional, cell-based. The settings on record: filed as agonist.
The target in test [3] is Melanocortin receptor 4 (Mus musculus) (UniProt P56450). The experiment in a line: Agonist activity at mouse MC4R expressed in HEK293 cells by beta-galactosidase assay at 100 uM relative to forskolin. In kind it is functional, cell-based. Conditions: filed as agonist.
For a further test, the target named is Melanocortin receptor 5 (Mus musculus, UniProt P41149). The experiment in a line: Agonist activity at mouse MC5R expressed in HEK293 cells by beta-galactosidase assay. Format: functional, cell-based.
The target in test [4] is T1, Melanocortin receptor 3 (Mus musculus, UniProt P33033). The experiment in a line: Displacement of MT2 from mouse MC3R expressed in HEK293 cells. Format: cell-based. A digest of the protocol:
(§1)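 Antagonism was measured in the same CRE/β-galactosidase assay in HEK-293 cells stably expressing the mouse receptor, as the dose-dependent competitive shift of MTII agonist response. pA2 was obtained by Schild analysis and converted to Ki. Values are means of duplicate wells from at least three independent experiments, ± SEM.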

In test [5] the target is T2, Melanocortin receptor 4 (Mus musculus, UniProt P56450). Briefly: Displacement of MT2 from mouse MC4R expressed in HEK293 cells. Format: cell-based. The procedure, abridged:
as §1

Test [6] addresses T2, Melanocortin receptor 4. The experiment in a line: Agonist activity at mouse MC4R expressed in HEK293 cells by beta-galactosidase assay. In kind it is functional, cell-based.
The target of test [7] is T1, Melanocortin receptor 3. Briefly: Agonist activity at mouse MC3R expressed in HEK293 cells by beta-galactosidase assay. In kind it is functional, cell-based.
The species named for test [8] is Mus musculus. Briefly: Selectivity for mouse MC1R over mouse MC3R.
The species entered for test [9] is Mus musculus. The experiment in a line: Selectivity for mouse MC1R over mouse MC4R.
For test [10], the species on record is Mus musculus. Briefly: Selectivity for mouse MC1R over mouse MC5R.

This note sets out measurements from ChEMBL document CHEMBL1149298, “Stereochemical studies of the monocyclic agouti-related protein (103-122) Arg-Phe-Phe residues: conversion of a melanocortin-4 receptor antagonist into an agonist and results in the discovery of a potent and selective melanocortin-1 agonist” (J Med Chem, 2004).

A value given as a limit tells only on which side of the number the result lay.

T1 sequence (P33033 whole entry): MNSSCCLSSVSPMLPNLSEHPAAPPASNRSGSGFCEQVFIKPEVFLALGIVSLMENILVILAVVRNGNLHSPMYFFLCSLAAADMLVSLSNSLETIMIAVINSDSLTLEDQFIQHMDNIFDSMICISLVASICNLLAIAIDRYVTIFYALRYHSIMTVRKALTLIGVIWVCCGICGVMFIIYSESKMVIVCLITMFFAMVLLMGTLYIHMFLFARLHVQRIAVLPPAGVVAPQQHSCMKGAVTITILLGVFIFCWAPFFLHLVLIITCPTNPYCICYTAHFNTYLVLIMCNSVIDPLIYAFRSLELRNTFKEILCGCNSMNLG
Melanocortin receptor 3 (Mus musculus), sequence (P33033 whole entry): as above
Melanocortin receptor 5, sequence (P41149 whole entry): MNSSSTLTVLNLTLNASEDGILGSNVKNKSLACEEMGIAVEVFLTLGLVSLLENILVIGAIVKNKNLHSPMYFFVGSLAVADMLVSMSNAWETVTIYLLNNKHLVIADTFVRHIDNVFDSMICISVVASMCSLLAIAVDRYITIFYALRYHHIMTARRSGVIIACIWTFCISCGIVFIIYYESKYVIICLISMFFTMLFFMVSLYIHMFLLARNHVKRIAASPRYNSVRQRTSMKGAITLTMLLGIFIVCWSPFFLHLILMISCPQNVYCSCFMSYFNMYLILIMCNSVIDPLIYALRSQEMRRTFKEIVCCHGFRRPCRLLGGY
T2 sequence (P56450 whole entry): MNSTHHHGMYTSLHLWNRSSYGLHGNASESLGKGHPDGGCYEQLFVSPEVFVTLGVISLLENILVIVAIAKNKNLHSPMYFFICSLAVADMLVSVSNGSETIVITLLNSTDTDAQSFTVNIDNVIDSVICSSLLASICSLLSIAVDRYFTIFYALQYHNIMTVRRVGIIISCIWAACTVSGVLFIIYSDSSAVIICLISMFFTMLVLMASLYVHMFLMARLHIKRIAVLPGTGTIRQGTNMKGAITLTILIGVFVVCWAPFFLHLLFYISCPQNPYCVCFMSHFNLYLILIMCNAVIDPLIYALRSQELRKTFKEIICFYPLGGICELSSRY
Melanocyte-stimulating hormone receptor, sequence (Q01727 whole entry): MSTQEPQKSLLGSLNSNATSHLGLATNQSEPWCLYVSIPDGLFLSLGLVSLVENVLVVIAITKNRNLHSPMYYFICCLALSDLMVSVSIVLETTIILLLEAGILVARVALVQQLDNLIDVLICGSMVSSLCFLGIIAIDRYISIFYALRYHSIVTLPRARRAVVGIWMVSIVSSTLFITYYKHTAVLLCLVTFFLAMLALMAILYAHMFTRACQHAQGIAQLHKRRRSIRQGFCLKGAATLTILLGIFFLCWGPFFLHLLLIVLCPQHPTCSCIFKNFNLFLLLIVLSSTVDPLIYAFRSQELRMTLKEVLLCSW
Melanocortin receptor 4 (Mus musculus), sequence (P56450 whole entry): as the sequence (P56450 whole entry) above

On to `CC(C)C[C@H](NC(=O)[C@H](CCCCN)NC(=O)[C@H](CCCNC(=N)N)NC(=O)[C@H](C)NC(=O)[C@H](Cc1ccc(O)cc1)NC(=O)[C@@H]1CSSC[C@H](NC(=O)[C@H](Cc2ccc(O)cc2)NC(=O)[C@H](C)NC(=O)[C@@H](NC(=O)[C@H](C)NC(=O)[C@H](C)NC(=O)[C@@H]2CCCN2C(=O)[C@@H](N)CC(=O)O)[C@@H](C)O)C(=O)N[C@@H](CCCNC(=N)N)C(=O)N[C@H](Cc2ccccc2)C(=O)N[C@@H](Cc2ccccc2)C(=O)N[C@@H](CC(N)=O)C(=O)N[C@@H](C)C(=O)N[C@@H](Cc2ccccc2)C(=O)N1)C(=O)O`, for which the results for the EC50 (in [1]; on Melanocortin receptor 5) were 93 nM (agonist) and 1.41 µM (agonist), respectively. The values for the Activity in test [2] and in test [3] were 50% and 75%, respectively. For the same compound, the pA2 is 6.14 on Melanocortin receptor 3 [4] and 6.56 on Melanocortin receptor 4 [5].
Consider `CC(C)C[C@H](NC(=O)[C@H](CCCCN)NC(=O)[C@H](CCCNC(=N)N)NC(=O)[C@H](C)NC(=O)[C@H](Cc1ccc(O)cc1)NC(=O)[C@@H]1CSSC[C@H](NC(=O)[C@H](Cc2ccc(O)cc2)NC(=O)[C@H](C)NC(=O)[C@@H](NC(=O)[C@H](C)NC(=O)[C@H](C)NC(=O)[C@@H]2CCCN2C(=O)[C@@H](N)CC(=O)O)[C@@H](C)O)C(=O)N[C@H](CCCNC(=N)N)C(=O)N[C@@H](Cc2ccccc2)C(=O)N[C@@H](Cc2ccccc2)C(=O)N[C@@H](CC(N)=O)C(=O)N[C@@H](C)C(=O)N[C@@H](Cc2ccccc2)C(=O)N1)C(=O)O`, for which the concentration giving a half-maximal response (EC50) is 6330 nM (agonist) in test [1], 37.7 µM (agonist) on Melanocortin receptor 4 [6] and 18.3 µM (agonist) on Melanocortin receptor 5. For the same compound, in [2], the Activity is 70%.
As for `CC(C)C[C@H](NC(=O)[C@H](CCCCN)NC(=O)[C@H](CCCNC(=N)N)NC(=O)[C@H](C)NC(=O)[C@H](Cc1ccc(O)cc1)NC(=O)[C@@H]1CSSC[C@H](NC(=O)[C@H](Cc2ccc(O)cc2)NC(=O)[C@H](C)NC(=O)[C@@H](NC(=O)[C@H](C)NC(=O)[C@H](C)NC(=O)[C@@H]2CCCN2C(=O)[C@@H](N)CC(=O)O)[C@@H](C)O)C(=O)N[C@@H](CCCNC(=N)N)C(=O)N[C@H](Cc2ccccc2)C(=O)N[C@H](Cc2ccccc2)C(=O)N[C@@H](CC(N)=O)C(=O)N[C@@H](C)C(=O)N[C@@H](Cc2ccccc2)C(=O)N1)C(=O)O`, the EC50 in test [1] is listed as 64 nM (agonist); at Melanocortin receptor 3 [7], 63.3 µM (agonist); at Melanocortin receptor 4 [6] it was 6.24 µM (agonist); on Melanocortin receptor 5, 11.4 µM (agonist). Moreover, the Selectivity ratio in the test filed under Mus musculus [8] was determined as 990; in the test listed under Mus musculus [9], 98; in the test listed under Mus musculus [10] it was 180.
With `CC(C)C[C@H](NC(=O)[C@H](CCCCN)NC(=O)[C@H](CCCNC(=N)N)NC(=O)[C@H](C)NC(=O)[C@H](Cc1ccc(O)cc1)NC(=O)[C@@H]1CSSC[C@H](NC(=O)[C@H](Cc2ccc(O)cc2)NC(=O)[C@H](C)NC(=O)[C@@H](NC(=O)[C@H](C)NC(=O)[C@H](C)NC(=O)[C@@H]2CCCN2C(=O)[C@@H](N)CC(=O)O)[C@@H](C)O)C(=O)N[C@@H](CCCNC(=N)N)C(=O)N[C@@H](Cc2ccccc2)C(=O)N[C@H](Cc2ccccc2)C(=O)N[C@@H](CC(N)=O)C(=O)N[C@@H](C)C(=O)N[C@@H](Cc2ccccc2)C(=O)N1)C(=O)O` (stereo in doubt; 1), the EC50 was 960 nM (agonist) in test [1] and > 100 µM (agonist) at Melanocortin receptor 5. The pA2 at Melanocortin receptor 3 [4] is 6.15; at Melanocortin receptor 4 [5], 6.92.
Consider `CC(C)C[C@H](NC(=O)[C@H](CCCCN)NC(=O)[C@H](CCCNC(=N)N)NC(=O)[C@H](C)NC(=O)[C@H](Cc1ccc(O)cc1)NC(=O)[C@@H]1CSSC[C@H](NC(=O)[C@H](Cc2ccc(O)cc2)NC(=O)[C@H](C)NC(=O)[C@@H](NC(=O)[C@H](C)NC(=O)[C@H](C)NC(=O)[C@@H]2CCCN2C(=O)[C@@H](N)CC(=O)O)[C@@H](C)O)C(=O)N[C@H](CCCNC(=N)N)C(=O)N[C@H](Cc2ccccc2)C(=O)N[C@H](Cc2ccccc2)C(=O)N[C@@H](CC(N)=O)C(=O)N[C@@H](C)C(=O)N[C@@H](Cc2ccccc2)C(=O)N1)C(=O)O`, for which the EC50 is 3750 nM (agonist) in test [1], 22.6 µM (agonist) at Melanocortin receptor 3 [7], 21.5 µM (agonist) on Melanocortin receptor 4 [6] and 13.2 µM (agonist) at Melanocortin receptor 5.
The corresponding values for `CC(C)C[C@H](NC(=O)[C@H](CCCCN)NC(=O)[C@H](CCCNC(=N)N)NC(=O)[C@H](C)NC(=O)[C@H](Cc1ccc(O)cc1)NC(=O)[C@@H]1CSSC[C@H](NC(=O)[C@H](Cc2ccc(O)cc2)NC(=O)[C@H](C)NC(=O)[C@@H](NC(=O)[C@H](C)NC(=O)[C@H](C)NC(=O)[C@@H]2CCCN2C(=O)[C@@H](N)CC(=O)O)[C@@H](C)O)C(=O)N[C@H](CCCNC(=N)N)C(=O)N[C@H](Cc2ccccc2)C(=O)N[C@@H](Cc2ccccc2)C(=O)N[C@@H](CC(N)=O)C(=O)N[C@@H](C)C(=O)N[C@@H](Cc2ccccc2)C(=O)N1)C(=O)O` are 1750 nM (agonist), 5.51 µM (agonist), 8.3 µM (agonist) and 4.6 µM (agonist).
`CC(C)C[C@H](NC(=O)[C@H](CCCCN)NC(=O)[C@H](CCCNC(=N)N)NC(=O)[C@H](C)NC(=O)[C@H](Cc1ccc(O)cc1)NC(=O)[C@@H]1CSSC[C@H](NC(=O)[C@H](Cc2ccc(O)cc2)NC(=O)[C@H](C)NC(=O)[C@@H](NC(=O)[C@H](C)NC(=O)[C@H](C)NC(=O)[C@@H]2CCCN2C(=O)[C@@H](N)CC(=O)O)[C@@H](C)O)C(=O)N[C@H](CCCNC(=N)N)C(=O)N[C@@H](Cc2ccccc2)C(=O)N[C@H](Cc2ccccc2)C(=O)N[C@@H](CC(N)=O)C(=O)N[C@@H](C)C(=O)N[C@@H](Cc2ccccc2)C(=O)N1)C(=O)O`: the EC50 was 5270 nM (agonist) in test [1], 8.33 µM (agonist) on Melanocortin receptor 4 [6] and 19.8 µM (agonist) on Melanocortin receptor 5. Moreover, the Activity in test [2] was 70%.
On to `CC(C)C[C@H](NC(=O)[C@H](CCCCN)NC(=O)[C@H](CCCNC(=N)N)NC(=O)[C@H](C)NC(=O)[C@H](Cc1ccc(O)cc1)NC(=O)[C@@H]1CSSC[C@H](NC(=O)[C@H](Cc2ccc(O)cc2)NC(=O)[C@H](C)NC(=O)[C@@H](NC(=O)[C@H](C)NC(=O)[C@H](C)NC(=O)[C@@H]2CCCN2C(=O)[C@@H](N)CC(=O)O)[C@@H](C)O)C(=O)N[C@@H](CCCNC(=N)N)C(=O)N[C@@H](Cc2ccccc2)C(=O)N[C@H](Cc2ccccc2)C(=O)N[C@@H](CC(N)=O)C(=O)N[C@@H](C)C(=O)N[C@@H](Cc2ccccc2)C(=O)N1)C(=O)O` (stereo in doubt; 4), for which the half-maximal effective concentration (EC50) in test [1] is on record as 120 nM (agonist); at Melanocortin receptor 3 [7] it was 13.7 µM (agonist); at Melanocortin receptor 4 [6], 3.7 µM (agonist); on Melanocortin receptor 5 it was 2.22 µM (agonist).
